Source: paper PMC7004075 (Clinical Pharmacology in Drug Development, 2019)

Assays:
[1] = test system: endogenous glucose production, nonhepatic glucose uptake; details: peripheral administration at 1.8 pmol/kg/min, preclinical; cited from earlier work
[2] = Plasma insulin tregopil pharmacokinetics, Cohort 2; format: in vivo, human; details: for plasma insulin tregopil Cmax, mean ± SD / plasma insulin tregopil AUC0-180min, mean ± SD: 30 mg oral
[3] = test system: plasma glucose in patients with T2DM; test: Plasma glucose pharmacodynamics, Cohort 2; format: in vivo, human
In short: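 Dosing was before each of 2 ADA meals set 4, 5 or 6 h apart and eaten within 30 min. Blood was taken predose and 10–180 min postdose. Baseline-adjusted glucose AUC0‑180min and Cmin were analysed by a mixed-effects model (sequence, period, treatment; patient-within-sequence random).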

patients with T2DM = test: Safety and tolerability; format: in vivo, human; details: for overall safety and tolerability: patients with T2DM, different dosing conditions
[4] = test system: plasma glucose in patients with T2DM; test: Plasma glucose pharmacodynamics, Cohort 1; format: in vivo, human
[5] = Cohort 2, 5-hour between-meal interval, afternoon dose
[6] = Cohort 2, 5-hour between-meal interval, morning dose

Q: Which “increase in plasma insulin levels in the peripheral artery” value [1] does the source give for “human insulin: human insulin infused into portal vein or peripherally in preclinical studies” here?
A: 2 fold

Q: For “insulin tregopil: PEGylated recombinant human insulin with a single methoxy-triethylene-glycol-propionyl unit on the Lys-β29-amino group; oral tablets”, which “intersubject variability of plasma insulin tregopil AUC0-180mins” value ([2]; Cohort 2) is on record?
A: 144.0%

Q: And the “intersubject variability of plasma insulin tregopil Cmax” value ([2]; Cohort 2)?
A: 124.7%

Q: And the “intrasubject variability of plasma insulin tregopil Cmax” value ([2]; Cohort 2)?
A: 64.7%

Q: What about the “plasma insulin tregopil Cmax, mean ± SD” value ([2]; Cohort 2, 4-hour between-meal interval, afternoon dose) of the same substance?
A: 6760 ± 7680 µg/mL

Q: And the “plasma insulin tregopil Cmax, mean ± SD” value ([2]; Cohort 2, 4-hour between-meal interval, morning dose)?
A: 11330 ± 9870 µg/mL

Q: And the “plasma insulin tregopil AUC0-180min, mean ± SD” value [2, 5]?
A: 209.27 ± 186.61 mg·min/mL

Q: What about the “plasma insulin tregopil Cmax, mean ± SD” value [2, 5] of the same substance?
A: 7139 ± 5691 µg/mL

Q: And the “plasma insulin tregopil AUC0-180min, mean ± SD” value [2, 6]?
A: 320.60 ± 196.340 mg·min/mL

Q: What about the “plasma insulin tregopil Cmax, mean ± SD” value [2, 6] of the same substance?
A: 10140 ± 5310 µg/mL

Q: And the “plasma insulin tregopil Cmax, mean ± SD” value ([2]; Cohort 2, 6-hour between-meal interval, morning dose (first value))?
A: 11320 ± 8730 µg/mL

Q: And the “intrasubject variability for the baseline-adjusted PD response Cmin” value ([3]; Cohort 2, insulin tregopil groups (placebo 9.16%))?
A: 11.61%

Q: What about the “intrasubject variability for the baseline-adjusted PD response AUC0-180mins” value ([3]; Cohort 2, insulin tregopil groups (placebo 9.17%)) of the same substance?
A: 8.41%

Q: And the events of hypoglycemia (patients with T2DM; Cohort 1)?
A: 4 events

Q: And the events of hypoglycemia (patients with T2DM; Cohort 1, 30 minute premeal dosing time group)?
A: 3 events

Q: What about the events of hypoglycemia (patients with T2DM; Cohort 2, all in the afternoon) of the same substance?
A: 5 events

Q: What about the events of hypoglycemia (patients with T2DM; all cohorts) of the same substance?
A: 43 events

Q: What about the “hypoglycemic events mild in severity” value (patients with T2DM; all cohorts) of the same substance?
A: 83.7%

Q: And the “patient discontinuations from the study due to AEs” value (patients with T2DM; all cohorts)?
A: no patient discontinuations

Q: What about the “duration of hypoglycemic symptoms” value (patients with T2DM; generally) of the same substance?
A: approximately 30 minutes

Q: What about the “overall safety and tolerability” value (patients with T2DM) of the same substance?
A: safe and well tolerated

Q: And the “overall safety and tolerability” value (patients with T2DM; listed as Insulin tregopil)?
A: well tolerated

Q: What about the “2-hour postprandial glucose (PPG), higher than the premeal levels” value (“2-hour postprandial glucose (PPG)” below) ([4]; Cohort 1, 10 minute premeal group (placebo 55%)) of the same substance?
A: 36%

Q: And the “2-hour postprandial glucose (PPG)” value ([4]; Cohort 1, 20 minute premeal group (placebo 55%))?
A: 55%

Q: What about the “2-hour postprandial glucose (PPG)” value ([4]; Cohort 1, 30 minute premeal group (placebo 55%)) of the same substance?
A: 77%

Q: What about the “duration of glucose-lowering action” value ([4]; oral, patients with T2DM) of the same substance?
A: approximately 2 hours
